Published values collected from several papers.
Protocols differ between the studies behind these lines.

SMILES	species	matrix	route	dose	setting	Tmax
CCO[C@H]1CCN(Cc2c(OC)cc(C)c3[nH]ccc23)[C@H](c2ccc(C(=O)O)cc2)C1	human	plasma	oral	200 mg	multiple doses, twice daily, patients	2 h
C#C[C@]1(COP(=O)(O)OP(=O)(O)OP(=O)(O)O)O[C@@H](n2cnc3c(N)nc(F)nc32)C[C@@H]1O	human	plasma	oral	200 mg	single dose	6 h
C[C@@H](Nc1cc(F)cc(F)c1)c1cc(C(=O)N(C)C)cc2c(=O)cc(N3CCOCC3)oc12	human	plasma	oral	120 mg	single dose, patients	2 h
CC(C)[C@](O)(c1ccc2cc(OC(F)F)c(OC(F)F)cc2c1)c1c[nH]nn1	female human	plasma	oral	450 mg	single dose	1.9 h
CC(C)(O)c1ccccc1-c1ccc2[nH]c(/C=C/c3ccc(C(F)(F)F)cc3)nc2c1	male human	plasma	oral	225 mg	single dose, fasted	2.02 h
C/C(=C\c1csc(C)n1)[C@@H]1C[C@@H]2O[C@]2(C)CCC[C@H](C)[C@H](O)[C@@H](C)C(=O)C(C)(C)[C@@H](O)CC(=O)N1	human	plasma	intravenous	15 mg/m²	patients	0.8 h
Cn1cc(-c2ccc(S(=O)(=O)[C@@H]3C[C@@H](C(=O)NC4(C#N)CC4)N(C(=O)C4(C(F)(F)F)CC4)C3)c(C(F)(F)F)c2)cn1	human	plasma	oral	30 mg	single dose, fasted, healthy volunteers	4.51 h
Cc1nc(NC(=O)N2CCC[C@H]2C(N)=O)sc1-c1ccnc(C(C)(C)C(F)(F)F)c1	human	plasma	oral	350 mg	patients	1.77 h
c1cnc2ccc(Nc3nc(NC4CC4)c4nc[nH]c4n3)cc2c1	human	plasma	oral	50 mg/m²	patients	5 h
COc1cc(N2CCC(N3CCN(C)CC3)CC2)ccc1Nc1ncnc(Nc2ccccc2S(=O)(=O)C(C)C)n1	human	plasma	oral	50 mg	multiple doses, patients	2.99 h
FC(F)(F)c1ccc(CNc2ccc(Cc3c[nH]c4ncc(Cl)cc34)cn2)cn1	human	plasma	oral	600 mg	single dose	2.5 h
CCc1nc2c(C)cc(N3CCN(CC(=O)N4CC(O)C4)CC3)cn2c1N(C)c1nc(-c2ccc(F)cc2)c(C#N)s1	human	plasma	oral	1000 mg	fed, healthy volunteers	2 h
CC(C)n1cc(C#N)c2cc(-n3cc(C(=O)O)cn3)ccc21	human	plasma	oral	200 mg	single dose, fed, healthy volunteers	5 h
COc1ccc([C@@H]2CN(C(=O)[C@@H](O)CO)C[C@@]2(C)[C@@H](C)O)cc1OC1CN(c2ccc(C)cn2)C1	human	plasma	oral	30 mg	single dose, healthy volunteers	3.88 h
C=CC(=O)N(C)CCOc1c(N)ncnc1-c1cc(F)cc(NC(=O)c2ccc(C3CC3)cc2F)c1C	human	blood	oral	15 mg	single dose, healthy volunteers	0.5 h
CC(C)(Sc1ccncc1-c1ccc(C#N)c2ccccc12)C(=O)O	male human	plasma	oral	20 mg	single dose, fed, healthy volunteers	1.25 h
Cc1nc(-c2cn3c(n2)-c2ccc(-c4cnn(C(C)(C)C(N)=O)c4)cc2OCC3)n(C(C)C)n1	human	plasma	oral	2 mg	patients	3.97 h
C[C@@]1(c2cc(NC(=O)c3ccc(C#N)cn3)ccc2F)C=CSC(N)=N1	male human	plasma	oral	1 mg	single dose	0.75 h
